The source made the active and inactive calls. The rule behind the calls is not given here.
Columns and labels:
[1] = tested on: Human immunodeficiency virus 1; experiment: Antiviral activity against Human immunodeficiency virus 1 3B infected in human CEM-SS cells assessed as inhibition of virus-induced cytopathic effect after 6 days by MTS assay; assay type: functional, organism-based; settings: 144 h
[2] = tested on: Human immunodeficiency virus 1; experiment: Antiviral activity against NNRTI-resistant Human immunodeficiency virus 1; assay type: functional, organism-based
[3] = biological target: Human immunodeficiency virus type 1 reverse transcriptase (Human immunodeficiency virus 1) (UniProt Q72547); experiment: Binding affinity to HIV1 reverse transcriptase assessed as compound-terminated template/primer translocation from N-site to P-site of enzyme preincubated for 20 mins prior to TTP addition measured after 10 mins by gel electrophoretic analysis
Procedure, shortened: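 50 nM 32P-labelled primer/RNA template with 300 nM RT in 120 mM Na cacodylate pH 7.0, 20 mM NaCl, 6 mM MgCl2 and 100 μM AZT-TP or triphosphate analogue, 20 min at 37°C, for chain-terminator incorporation. Varying TTP then added for 10 min, followed by 500 μM Fe(NH4)2SO4 cleavage. Products resolved by denaturing gel electrophoresis.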

[4] = tested on: Human immunodeficiency virus 1; experiment: Antiviral activity against AZT-resistant Human immunodeficiency virus 1 expressing D67N/K70R/T215F/K219Q reverse transcriptase mutation; assay type: functional, organism-based
[5] = tested on: Human immunodeficiency virus 1; experiment: Antiviral activity against wild type Human immunodeficiency virus 1 expressing p24 infected in human HeLa P4/R5 cells preincubated for 16 hrs prior to virus infection measured after 48 hrs by beta-galactosidase-based single replication cycle assay; assay type: functional, organism-based; settings: for EC50: Human immunodeficiency virus 1, P4/R5
Procedure, shortened: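 P4R5 indicator cells express CD4, CXCR4, CCR5 and an HIV LTR-driven β-galactosidase reporter, and were kept in DMEM/10% FBS with puromycin. Cells were seeded at 5×10^3 per well and exposed to varying drug concentrations for 16 h. They were then inoculated with 25 ng HIV-1 p24 per well. Infection was quantified 48 h post-infection by fluorescence-based β-galactosidase detection.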

[6] = (§1) Cytotoxicity against human CEM-SS cells assessed as cell viability after 6 days by MTS assay; assay type: cell-based; settings: CEM-SS cells
[7] = biological target: Human immunodeficiency virus type 1 reverse transcriptase (Human immunodeficiency virus 1) (UniProt Q72547); experiment: Induction of AZT-resistant HIV1 reverse transcriptase assessed as rate of ATP-mediated excision of chain-terminating nucleotides by phosphorimaging analysis
Procedure, shortened: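 5'-32P-labelled DNA primer annealed 1:1.5 to 40-nt RNA template, then chain-terminated with AZT-TP or the triphosphate analogue. AZT-resistant RT and terminated template/primer (2:1) in 50 mM Tris-HCl pH 8.0, 50 mM KCl. Started with 6 mM MgCl2 and 3 mM pyrophosphatase-pretreated ATP, 37°C. Stopped at timed points with formamide/EDTA dye and resolved by denaturing gel.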

[8] = tested on: Human immunodeficiency virus 1; experiment: Ratio of EC50 for NNRTI-resistant Human immunodeficiency virus 1 to EC50 for wild type Human immunodeficiency virus 1 expressing p24; assay type: functional
CEM-SS [9] = experiment: Cytotoxicity against human CEM-SS cells assessed as cell viability at 10 uM after 6 days by MTS assay relative to control; assay type: cell-based; settings: 144 h
CEM-SS [10] = experiment: as §1; assay type: cell-based; settings: cem-ss, 144 h
[11] = tested on: Human immunodeficiency virus 1; experiment: Ratio of EC50 for AZT-resistant Human immunodeficiency virus 1 to EC50 for wild type Human immunodeficiency virus 1 expressing p24; assay type: functional
[12] = tested on: Human immunodeficiency virus 1; experiment: Antiviral activity against Human immunodeficiency virus 1 3B infected in human CEM-SS cells assessed as inhibition of virus-induced cytopathic effect at 10 uM after 6 days by MTS assay relative to control; assay type: functional; settings: 144 h
[13] = Therapeutic index, ratio of CC50 for human CEM-SS cells to EC50 for Human immunodeficiency virus 1 3B; assay type: cell-based; settings: read-out: Ratio CC50/EC50
[14] = biological target: Human immunodeficiency virus type 1 reverse transcriptase (Human immunodeficiency virus 1, UniProt Q72547); experiment: Inhibition of HIV1 reverse transcriptase-mediated [H3]TTP incorporation into poly(rA)-oligo(dT)16 DNA preincubated for 5 mins prior to primer/template and substrate addition by liquid scintillation spectrometric analysis
Procedure, shortened: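 10 nM wt HIV-1 RT preincubated 5 min with inhibitor in DMSO (1% final), then 40 nM poly(rA)-oligo(dT)16 and 10 μM [3H]TTP added. Buffer 50 mM Tris-HCl pH 8.0, 60 mM KCl, 10 mM MgCl2; 20 min at 37°C. Quenched with cold 10% TCA/20 mM pyrophosphate, glass-fibre filtered, washed with TCA and ethanol, incorporation counted by liquid scintillation.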

SMILES | EC50 [1] | EC50 [2] | Activity [3] | EC50 [4] | EC50 [5] | CC50 at 144 h [6] | Activity [7] | Ratio EC50 [8] | Activity (CEM-SS [9]) | Activity [5] | CC50 (CEM-SS [10]) | Ratio EC50 [11] | inhibition at 10 µM [12] | selectivity ratio [13] | IC50 [14]
Cc1cn([C@H]2C[C@H](N=[N+]=[N-])[C@@H](CO)O2)c(=O)[nH]c1=O [ZIDOVUDINE] | 5.3 nM | 120 nM | Active | 7900 nM | 140 nM | > 1000 nM | 0.024 min⁻¹ | – | – | – | – | – | – | – | –
Cc1cn([C@H]2C[C@H](n3nncc3-c3cccc4ccccc34)[C@@H](CO)O2)c(=O)[nH]c1=O | 67 nM | 600 nM | – | 9100 nM | 1000 nM | – | – | 0.6 | 100% | Dose-dependent effect | 61000 nM | 9 | 83% | 910 | –
Cc1cn([C@H]2C[C@H](n3nncc3-c3cccc4ccccc34)[C@@H](COP(=O)(O)OP(=O)(O)OP(=O)(O)O)O2)c(=O)[nH]c1=O | – | – | Active | – | – | – | 0.0126 min⁻¹ | – | – | – | – | – | – | – | 3700 nM
